The text below walks through data of ChEMBL document CHEMBL1145533, “Antimicrobial activities of ceragenins against clinical isolates of resistant Staphylococcus aureus” (2007).

The subject of assay [1] is Staphylococcus aureus. Description: Antimicrobial activity against glycopeptide-intermediate Staphylococcus aureus by broth microdilution technique after 24 hrs. The class given is functional. Summed up: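 CLSI broth microdilution MIC and MBC in duplicate. Mueller-Hinton broth supplemented with Mg 12.5 mg/liter and Ca 25 mg/liter (Ca 50 mg/liter for daptomycin). Inoculum 5 × 10⁵ CFU/ml, 24 h at 35°C, tested up to 32.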

For assay [2], the system named is Staphylococcus aureus. Description: Antimicrobial activity against heterogeneous glycopeptide-intermediate Staphylococcus aureus by broth microdilution technique after 24 hrs. The class given is functional. A digest of the protocol:
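CLSI broth microdilution in Mueller-Hinton broth with Mg 12.5 mg/liter and Ca 25 mg/liter. […] MBC determined as well. hVISA isolates were identified by subpopulation analysis.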

Assay [3] concerns Staphylococcus aureus. Kind of assay: Bactericidal killing activity against Staphylococcus aureus Mu3 at MIC. The class given is functional. A digest of the protocol:
(§1)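 Time-kill in triplicate in Mueller-Hinton broth supplemented with Mg 12.5 mg/liter and Ca 25 mg/liter. Agent at 0.5×, 1×, 4× and 10× MIC. Starting inocula 5 × 10⁵ (about 6 log₁₀) or 1 × 10⁸ to 1 × 10⁹ CFU/ml. Samples at 0, 1, 4, 8 and 24 h, serially diluted in cold 0.9% NaCl or filtered to remove carryover. Counted by spiral plating on trypticase soy agar; detection limit 2 log₁₀ CFU/ml. Bactericidal = 99.9% kill.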

Assay [4] relates to Staphylococcus aureus. Kind of assay: Antibacterial activity against Staphylococcus aureus Mu50 assessed as bacterial density after 24 hrs by time-kill curve analysis. The class given is functional. Summed up:
(§2)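 Time-kill in Mueller-Hinton broth with Mg 12.5 mg/liter and Ca 25 mg/liter, run in triplicate. Drug at 0.5×, 1×, 4× and 10× MIC. Starting inocula ~6 log10 CFU/ml (5 × 10⁵ to 10⁶) or 8–9 log10 CFU/ml. Samples taken at 0, 1, 4, 8 and 24 h, diluted in cold 0.9% NaCl (filtered if carryover was possible), then spiral plated. Detection limit 2 log10 CFU/ml. Bactericidal = 99.9% kill.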

The subject of assay [5] is Staphylococcus aureus. Kind of assay: Bactericidal killing activity of heterogenous vancomycin-intermediate Staphylococcus aureus by time kill curve analysis. The class given is functional, organism-based. Summed up: as §1
The test system of assay [6] is Staphylococcus aureus. Description: Bactericidal killing activity against 8 to 9 log10 CFU/ml Staphylococcus aureus Mu3 at MIC by time-kill curve analysis. The class given is functional. A digest of the protocol: as §2
Assay [7] has as its system Staphylococcus aureus. Description: Bactericidal killing activity against 6 log10 CFU/ml Staphylococcus aureus Mu3 at MIC by time-kill curve analysis. The class given is functional. A digest of the protocol:
as §1

Assay [8] concerns Staphylococcus aureus. Kind of assay: Bactericidal killing activity against Staphylococcus aureus Mu3 at 10 times MIC. The class given is functional. Summed up:
as §2

Assay [9] relates to Staphylococcus aureus. Description: Antibacterial activity against Staphylococcus aureus Mu50 assessed as bacterial density after 8 hrs by time-kill curve analysis. The class given is functional. A digest of the protocol:
as §2

Assay [10] concerns Staphylococcus aureus. Kind of assay: Bactericidal killing activity against Staphylococcus aureus Mu3 at 0.5 times MIC. The class given is functional. Summed up:
as §1

The test system of assay [11] is Staphylococcus aureus. Description: Bactericidal killing activity of heterogenous vancomycin-intermediate Staphylococcus aureus at 10 times MIC by time kill curve analysis. The class given is functional. A digest of the protocol: as §1
For assay [12], the system named is Staphylococcus aureus. Kind of assay: Post antibiotic effect on vancomycin-resistant Staphylococcus aureus PA after 0.5 hrs. The class given is functional, organism-based. A digest of the protocol: (§3)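 Cultures exposed for 0.5 h at 1×, 2× and 4× MIC, then drug removed by washing, dilution, filtration or inactivation. PAE = T − C, where each is the time for counts to rise 1 log10 above the count right after drug removal, for treated (T) and untreated control (C) cultures.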

The subject of assay [13] is Staphylococcus aureus. Kind of assay: Antibacterial activity against Staphylococcus aureus Mu3 assessed as bacterial density after 8 hrs by time-kill curve analysis. The class given is functional. A digest of the protocol: as §1
For assay [14], the system named is Staphylococcus aureus. Description: Antibacterial activity against Staphylococcus aureus Mu3 assessed as bacterial density after 24 hrs by time-kill curve analysis. The class given is functional. A digest of the protocol:
as §1

The test system of assay [15] is Staphylococcus aureus. Description: Post antibiotic effect on Staphylococcus aureus Mu3 after 0.5 hrs. The class given is functional, organism-based. A digest of the protocol: (§4)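 Exposure for 0.5 h at 1×, 2× and 4× MIC, then rapid drug removal by washing, dilution, filtration or inactivation. PAE = T − C: time for treated culture to rise 1 log₁₀ CFU/ml after removal, minus the same for an untreated control. Reported as average ± standard deviation.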

Assay [16] concerns Staphylococcus aureus. Kind of assay: Bactericidal killing activity against Staphylococcus aureus Mu50 at MIC. The class given is functional. A digest of the protocol:
as §2

For assay [17], the system named is Staphylococcus aureus. Description: Bactericidal killing activity against 8 to 9 log10 CFU/ml Staphylococcus aureus Mu50 at 4 times MIC by time-kill curve analysis. The class given is functional. A digest of the protocol:
as §1

Assay [18] relates to Staphylococcus aureus. Kind of assay: Bactericidal killing activity of vancomycin-intermediate Staphylococcus aureus at 10 times MIC by time kill curve analysis. The class given is functional. A digest of the protocol: as §1
The test system of assay [19] is Staphylococcus aureus. Kind of assay: Bactericidal killing activity against Staphylococcus aureus Mu3 at 4 times MIC. The class given is functional. Summed up: as §1
The test system of assay [20] is Staphylococcus aureus. Description: Bactericidal killing activity against 6 log10 CFU/ml Staphylococcus aureus Mu50 at 4 times MIC by time-kill curve analysis. The class given is functional. A digest of the protocol: as §1
Assay [21] concerns Staphylococcus aureus. Description: Bactericidal killing activity against Staphylococcus aureus Mu50 at 4 times MIC. The class given is functional. A digest of the protocol: as §2
The test system of assay [22] is Staphylococcus aureus. Kind of assay: Bactericidal killing activity of vancomycin-resistant Staphylococcus aureus by time kill curve analysis. The class given is functional, organism-based. Summed up:
as §2

Assay [23] relates to Staphylococcus aureus. Kind of assay: Post antibiotic effect on vancomycin-resistant Staphylococcus aureus MI after 0.5 hrs. The class given is functional, organism-based. A digest of the protocol:
as §3

Assay [24] relates to Staphylococcus aureus. Description: Bactericidal killing activity of vancomycin-intermediate Staphylococcus aureus by time kill curve analysis. The class given is functional, organism-based. Summed up:
as §1

Assay [25] has as its system Staphylococcus aureus. Description: Post antibiotic effect on Staphylococcus aureus Mu50 after 0.5 hrs. The class given is functional, organism-based. A digest of the protocol: as §4

≈ marks a conversion by molar mass, not a printed value.

`CCCCCCCCCC(=O)N[C@@H](Cc1c[nH]c2ccccc12)C(=O)N[C@H](CC(N)=O)C(=O)N[C@@H](CC(=O)O)C(=O)N[C@@H]1C(=O)NCC(=O)N[C@@H](CCCN)C(=O)N[C@@H](CC(=O)O)C(=O)N[C@H](C)C(=O)N[C@@H](CC(=O)O)C(=O)NCC(=O)N[C@H](CO)C(=O)N[C@@H]([C@H](C)CC(=O)O)C(=O)N[C@@H](CC(=O)c2ccccc2N)C(=O)O[C@@H]1C`: in the assay on Staphylococcus aureus [1], the MBC50 turned out to be 0.5 µg/mL (≈ 0.309 µM) and the MBC90 came to 1 µg/mL (≈ 0.617 µM). For the same compound, in the assay with Staphylococcus aureus [2], the MIC50 came out at 0.5 µg/mL (≈ 0.309 µM) and the MIC90 was 1 µg/mL (≈ 0.617 µM).

In the assay with Staphylococcus aureus [1], `CN[C@H](CC(C)C)C(=O)N[C@H]1C(=O)N[C@@H](CC(N)=O)C(=O)N[C@H]2C(=O)N[C@H]3C(=O)N[C@H](C(=O)N[C@H](C(=O)O)c4cc(O)cc(O)c4-c4cc3ccc4O)[C@H](O)c3ccc(c(Cl)c3)Oc3cc2cc(c3O[C@@H]2O[C@H](CO)[C@@H](O)[C@H](O)[C@H]2O[C@H]2C[C@](C)(N)[C@H](O)[C@H](C)O2)Oc2ccc(cc2Cl)[C@H]1O` [VANCOMYCIN] registered an MBC50 of 8 µg/mL (≈ 5.52 µM) and an MBC90 of 8 µg/mL (≈ 5.52 µM). Besides, in the assay with Staphylococcus aureus [2], the MIC50 amounted to 4 µg/mL (≈ 2.76 µM) and the MIC90 came out at 8 µg/mL (≈ 5.52 µM).

In the assay on Staphylococcus aureus [1], `CC(=O)NC[C@H]1CN(c2ccc(N3CCOCC3)c(F)c2)C(=O)O1` [LINEZOLID] yielded an MBC50 of 8 µg/mL (≈ 23.7 µM) and an MBC90 of 64 µg/mL (≈ 190 µM). In the assay with Staphylococcus aureus [2], this compound yielded an MIC50 of 1 µg/mL (≈ 2.96 µM) and an MIC90 of 2 µg/mL (≈ 5.93 µM).

As to `CCCCCCCCNCCC[C@@H](C)[C@H]1CC[C@H]2[C@@H]3[C@H](OCCCN)CC4C[C@H](OCCCN)CC[C@]4(C)[C@H]3C[C@H](OCCCN)[C@]12C.Cl.Cl.Cl.Cl` (stereo partly drawn), the T99.9% in the assay on Staphylococcus aureus [3] was 8 h; in the assay with Staphylococcus aureus [6], “>=24 hr”; with Staphylococcus aureus [7], 8 h; with Staphylococcus aureus [8], 1 h; in the assay on Staphylococcus aureus [10], 24 h; in the assay with Staphylococcus aureus [11] it was 1 h. The T99.9% with Staphylococcus aureus [16] was 8 h; with Staphylococcus aureus [17], “>=24 hr”; with Staphylococcus aureus [18], 1 h; with Staphylococcus aureus [19], 4 h; in the assay with Staphylococcus aureus [20] it was 4 h; in the assay on Staphylococcus aureus [21] it was 4 h. Also, the log10CFU/ml in the assay on Staphylococcus aureus [4] is -3.75; in the assay with Staphylococcus aureus [9] it was -3.4; in the assay with Staphylococcus aureus [13], -3.4; in the assay with Staphylococcus aureus [14] it was -3.75. The Activity result in the assay on Staphylococcus aureus [5], in the assay on Staphylococcus aureus [22] and in the assay with Staphylococcus aureus [24] was “Dose-dependent effect” in each case. The Post anitbiotic effect entry in the assay with Staphylococcus aureus [12], with Staphylococcus aureus [15], in the assay with Staphylococcus aureus [23] and in the assay on Staphylococcus aureus [25] was “Dose-dependent effect” in each case. The compound also yielded an MBC50 against Staphylococcus aureus [1] of 1 µg/mL. This compound also returned an MBC90 in the assay on Staphylococcus aureus [1] of 1 µg/mL. In addition, in the assay on Staphylococcus aureus [2], the MIC50 was 1 µg/mL. Further, the MIC90 against Staphylococcus aureus [2] amounted to 1 µg/mL.

Consider `C[C@H](CCCO)[C@H]1CC[C@H]2[C@@H]3[C@H](OCCCN)CC4C[C@H](OCCCN)CC[C@]4(C)[C@H]3C[C@H](OCCCN)[C@]12C.Cl` (stereo partly drawn), for which, in the assay with Staphylococcus aureus [1], the MBC50 came to 8 µg/mL and the MBC90 worked out at 8 µg/mL. Besides, in the assay on Staphylococcus aureus [2], the MIC50 is 4 µg/mL and the MIC90 is 8 µg/mL.
